Measurements gathered from unrelated publications.
Lines come from different studies, so protocols differ. pEC50, pIC50, pKd, pKi: −log10 of the molar value.
PSMB8: Proteasome subunit beta type-8 (PSMB8, Homo sapiens, UniProt P28062)
Mc1r: Melanocyte-stimulating hormone receptor (Mc1r, Mus musculus, UniProt Q01727)
GCGR: Glucagon receptor (GCGR, Homo sapiens, UniProt P47871)

Cc1ncc(C(=O)N[C@@H](CC(C)C)C(=O)N[C@@H](CC2CCCC3CCCCC32)C(=O)N[C@H](/C=C/S(C)(=O)=O)Cc2ccc(CN)cc2)s1 (some centres unmarked)  pIC50 (PSMB8; enzyme activity; inhibitor; lysate): < 5.00
CCOc1ccc2c(-c3cc(C)nc(Nc4cc(OC)cc(C(F)(F)F)c4)n3)cnn2n1  pIC50 (Homeodomain-interacting protein kinase 2 (HIPK2, Homo sapiens, UniProt Q9H2X6); enzyme activity; inhibitor): < 5.00
CCCC[C@H](NC(=O)[C@@H](NC(=O)[C@@H](N)Cc1ccc(O)cc1)C(C)C)C(=O)NCC(=O)N[C@@H](Cc1c[nH]cn1)C(=O)N[C@@H](Cc1ccccc1)C(=O)N[C@@H](CCCN=C(N)N)C(=O)N[C@@H](Cc1c[nH]c2ccccc12)C(=O)N[C@@H](CC(=O)O)C(=O)N[C@@H](CCCN=C(N)N)C(=O)N[C@@H](Cc1ccccc1)C(=O)NCC(=O)O  pEC50 (Mc1r; reporter gene; agonist): 6.41
CC(C)C[C@H](NC(=O)CN1CCOCC1)C(=O)N[C@@H](CC(C)C)C(=O)N[C@H](/C=C/S(C)(=O)=O)Cc1ccc(CN)cc1  pIC50 (PSMB8; enzyme activity; inhibitor; lysate): < 5.00
N=C(N)NCCC[C@H](NC(=O)[C@H](CC(=O)O)NC(=O)[C@H](Cc1c[nH]c2ccccc12)NC(=O)[C@H](CCCNC(=N)N)NC(=O)[C@H](Cc1ccccc1)NC(=O)[C@H](Cc1c[nH]cn1)NC(=O)CN)C(=O)N[C@@H](Cc1ccccc1)C(=O)NCC(=O)O  pEC50 (Mc1r; reporter gene; agonist): 5.10
N#Cc1ccc(COc2cccc(C3CCN(Cc4nc5ccc(C(=O)O)cc5n4C[C@@H]4CCO4)CC3)n2)c(F)c1  pEC50 (GCGR; cAMP; agonist): < 4.70
Cc1ncc(C(=O)N[C@@H](CC2CCCCC2)C(=O)N[C@@H](CC2CCCCC2)C(=O)N[C@H](/C=C/S(C)(=O)=O)Cc2ccc(CN)cc2)s1  pIC50 (PSMB8; enzyme activity; inhibitor; lysate): < 5.00
CC1=C(/C=C/C(C)=C/C=C/C(C)=C/C=O)C(C)(C)CCC1  pKd (Cellular retinoic acid-binding protein 2 (CRABP2, Homo sapiens, UniProt P29373, R133K/Y135F); binding; fluorescence): 6.92
CN1CCN(c2ccc(Nc3ncc4cc(C#N)c(=O)n(C5CCCC5)c4n3)cc2)CC1  pIC50 (Dual specificity tyrosine-phosphorylation-regulated kinase 1B (DYRK1B, Homo sapiens, UniProt Q9Y463); enzyme activity; inhibitor): 6.62
CCCCN1CCC(COC(=O)c2ccc(N)c(OCF)c2)CC1  pKi (Muscarinic acetylcholine receptor M3 (CHRM3, Homo sapiens, UniProt P20309); cell-free assay; radioligand): 5.86
N=C(N)NCCC[C@H](N)C(=O)N[C@@H](Cc1ccccc1)C(=O)NCC(=O)O  pEC50 (Mc1r; reporter gene; agonist): < 4.00
Cc1ncc(C(=O)N[C@@H](CC(C)C)C(=O)N[C@@H](CCC2CCCCC2)C(=O)N[C@H](/C=C/S(C)(=O)=O)Cc2ccc(CN)cc2)s1  pIC50 (PSMB8; enzyme activity; inhibitor; lysate): 5.40
CSCC[C@H](NC(=O)[C@@H](NC(=O)[C@@H](N)Cc1ccc(O)cc1)C(C)C)C(=O)NCC(=O)N[C@@H](Cc1c[nH]cn1)C(=O)N[C@@H](Cc1ccccc1)C(=O)N[C@@H](CCCNC(=N)N)C(=O)N[C@@H](Cc1c[nH]c2ccccc12)C(=O)O  pEC50 (Mc1r; reporter gene; agonist): 5.54
CC[C@H](C)[C@H](NC(=O)[C@H](CO)NC(=O)[C@H](Cc1ccc(O)cc1)NC(=O)[C@H](CC(=O)O)NC(=O)[C@H](CO)NC(=O)[C@@H](NC(=O)[C@H](Cc1ccccc1)NC(=O)[C@@H](NC(=O)CNC(=O)[C@H](CCC(=O)O)NC(=O)[C@H](C)NC(=O)[C@@H](N)Cc1ccc(O)cc1)[C@@H](C)O)[C@@H](C)CC)C(=O)N[C@@H](C)C(=O)N[C@@H](CCSC)C(=O)N[C@@H](CC(=O)O)C(=O)N[C@@H](CCCCN)C(=O)N[C@H](C(=O)N[C@@H](Cc1c[nH]cn1)C(=O)N[C@@H](CCC(N)=O)C(=O)N[C@@H](CCC(N)=O)C(=O)N[C@@H](CC(=O)O)C(=O)N[C@@H](Cc1ccccc1)C(=O)N[C@H](C(=O)N[C@@H](CC(N)=O)C(=O)N[C@@H](Cc1c[nH]c2ccccc12)C(=O)N[C@@H](CC(C)C)C(=O)N[C@@H](CC(C)C)C(=O)N[C@@H](C)C(=O)N[C@@H](CCC(N)=O)C(=O)N[C@@H](CCCCN)C(=O)NCC(=O)N[C@@H](CCCCN)C(=O)N[C@@H](CCCCN)C(=O)N[C@@H](CC(N)=O)C(=O)N[C@@H](CC(=O)O)C(=O)N[C@@H](Cc1c[nH]c2ccccc12)C(=O)N[C@@H](CCCCN)C(=O)N[C@@H](Cc1c[nH]cn1)C(=O)N[C@@H](CC(N)=O)C(=O)N[C@H](C(=O)N[C@H](C(=O)N[C@@H](CCC(N)=O)C(=O)O)[C@@H](C)O)[C@@H](C)CC)C(C)C)[C@@H](C)CC  pEC50 (GCGR; reporter gene; agonist; luciferase): 6.30
